Data from ChEMBL document CHEMBL4706681, “New 2-Pyrazoline and Hydrazone Derivatives as Potent and Selective Monoamine Oxidase A Inhibitors” (J Med Chem, 2021).
Calls of active or inactive are those of the source. No cut-off for these calls is given here.

Experiments:
[1] = Ex vivo inhibition of MAOA in CD1 mouse brain homogenates assessed as inhibition of 5-HT deamination by measuring 5-HIAA metabolite levels at 20 mg/kg, po administered as single acute dose via gavage and measured after 1 hr by HPLC analysis (reference value: 0.28 +/- 0.011 ug/g); assay type: functional
[2] = Ex vivo inhibition of MAOA in CD1 mouse brain homogenates assessed as 5-HT levels at 20 mg/kg, po administered as single acute dose via gavage and measured after 1 hr by ELISA kit method (reference value: 0.80 +/- 0.006 ug/g); assay type: functional
[3] = Ex vivo inhibition of MAOA in CD1 mouse brain homogenates assessed as 5-HT levels at 20 mg/kg, po administered as subchronic dose via gavage for 7 days and measured 1 hr post last dose by ELISA kit method (reference value: 0.78 +/- 0.01 ug/g); assay type: functional; conditions: time 7 day
[4] = (§1) Ex vivo inhibition of MAOA in CD1 mouse brain homogenates assessed as inhibition of 5-HT deamination by measuring 5-HIAA metabolite levels at 20 mg/kg, po administered as subchronic dose via gavage for 7 days and measured 1 hr post last dose by HPLC analysis (reference value: 0.18 +/- 0.01 ug/g); assay type: functional; conditions: time 7 day
[5] = tested on: Mus musculus; experiment: Antidepressant-like activity in po dosed CD1 mouse assessed as maximum efficacy administered as subchronic dose gavage for 7 days and measured 1 h post last dose by Porsolt-forced swim test; assay type: functional; conditions: time 7 day
Summary of the method: (§2)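 Male albino CD-1 mice (20–25 g), 12 h light/dark, food and water ad libitum. Dosed by oral gavage once daily for 7 days in 200 μL 0.5% CMC; vehicle-only controls. […] Forced swim test run 1 h after the last dose. Immobility scored every 60 s over 6 min; n = 8–12.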

[6] = Ex vivo inhibition of MAOA in CD1 mouse brain homogenates assessed as MAOA level at 20 mg/kg, po administered as subchronic dose via gavage for 7 days and measured 1 hr post last dose by monoamine oxidase assay (reference value: 0.40 +/- 0.005 nmol/min/mg); assay type: functional; conditions: time 7 day
[7] = tested on: Mus musculus; experiment: Antidepressant-like activity in CD1 mouse assessed as reduction in immobility time at 20 mg/kg, po via gavage administered as […] dose for 7 days and measured 1 h post last dose by Porsolt-forced swim test; assay type: functional, organism-based; conditions: time 7.0 day
[8] = Ex vivo inhibition of MAOA in CD1 mouse brain homogenates assessed as dopamine levels at 20 mg/kg, po administered as single acute dose via gavage and measured after 1 hr by ELISA kit method (reference value: 7.08 +/- 0.58 ug/g); assay type: functional
[9] = Effect on locomotor activity in CD1 mouse assessed as total distance traveled at 20 mg/kg, po administered via gavage for 7 days by open field test; assay type: ADME, organism-based; conditions: in vivo, 168 h, time 7 day
Summary of the method: (§3)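 Each mouse placed in the centre of a 50 × 50 × 30 cm black box and video-tracked; total distance travelled over 5 min; n = 8–10.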

[10] = tested on: Mus musculus; experiment: Antidepressant-like activity in CD1 mouse assessed as reduction in immobility time at 20 mg/kg, po administered via gavage as single dose measured after 1 hr by Porsolt-forced swim test; assay type: functional, organism-based
[11] = tested on: Mus musculus; experiment: Antidepressant-like activity in CD1 mouse assessed as reduction in immobility time at 10 mg/kg, po administered as subchronic dose via gavage for 7 days and measured 1 h post last dose by Porsolt-forced swim test; assay type: functional, organism-based; conditions: time 7.0 day; summary of the method: as §2
[12] = Ex vivo inhibition of MAOA in CD1 mouse brain homogenates assessed as dopamine levels at 30 mg/kg, po administered as single acute dose via gavage and measured after 1 hr by ELISA kit method (reference value: 7.08 +/- 0.58 ug/g); assay type: functional
[13] = molecular target: T1, Amine oxidase [flavin-containing] B (Homo sapiens, UniProt P27338); experiment: Inhibition of recombinant human MAO-B expressed in baculovirus infected BTI insect cells using p-tyramine as substrate incubated for 30 mins by Amplex red reagent based fluorescence analysis; assay type: cell-based
T1 sequence (P27338 whole entry): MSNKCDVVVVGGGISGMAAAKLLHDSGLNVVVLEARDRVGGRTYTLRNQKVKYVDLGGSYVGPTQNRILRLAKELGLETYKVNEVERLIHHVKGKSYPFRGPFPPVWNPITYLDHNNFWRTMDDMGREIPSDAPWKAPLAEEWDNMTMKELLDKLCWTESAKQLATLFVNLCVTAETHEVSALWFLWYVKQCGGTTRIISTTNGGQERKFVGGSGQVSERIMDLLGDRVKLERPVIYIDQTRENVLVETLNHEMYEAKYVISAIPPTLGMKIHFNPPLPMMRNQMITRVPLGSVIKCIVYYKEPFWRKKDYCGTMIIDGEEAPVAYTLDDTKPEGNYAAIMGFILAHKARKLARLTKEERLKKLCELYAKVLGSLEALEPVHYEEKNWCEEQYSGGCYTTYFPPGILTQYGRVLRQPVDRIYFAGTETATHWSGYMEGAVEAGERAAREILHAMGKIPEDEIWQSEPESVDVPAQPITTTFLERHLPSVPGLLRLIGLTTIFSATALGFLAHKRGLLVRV

[14] = Ex vivo inhibition of MAOA in CD1 mouse brain homogenates assessed as MAOA level at 30 mg/kg, po administered as single acute dose via gavage and measured after 1 hr by monoamine oxidase assay (reference value: 0.40 +/- 0.012 nmol/min/mg); assay type: functional
[15] = as §1, with “levels by using” for “levels”, “30” for “20”; assay type: functional; conditions: time 7 day
[16] = Selectivity index, ratio of Ki for inhibition of recombinant human MAO-A to Ki for inhibition of recombinant human MAO-B using p-tyramine as substrate
[17] = Ex vivo inhibition of MAOA in CD1 mouse brain homogenates assessed as 5-HT levels at 30 mg/kg, po administered as subchronic dose via gavage for 7 days and measured 1 hr post last dose by ELISA kit method (reference value: 0.78 +/- 0.01 ug/g); assay type: functional; conditions: time 7 day
[18] = Ex vivo inhibition of MAOA in CD1 mouse brain homogenates assessed as MAOA level at 30 mg/kg, po administered as subchronic dose via gavage for 7 days and measured 1 hr post last dose by monoamine oxidase assay (reference value: 0.40 +/- 0.005 nmol/min/mg); assay type: functional; conditions: time 7 day
[19] = tested on: Mus musculus; experiment: Antidepressant-like activity in CD1 mouse assessed as maximum efficacy at 20 mg/kg, po administered as subchronic dose gavage for 7 days and measured 1 h post last dose by Porsolt-forced swim test; assay type: functional, organism-based; conditions: time 7.0 day; summary of the method: as §2
[20] = Ex vivo inhibition of MAOA in CD1 mouse brain homogenates assessed as assessed as inhibition of 5-HT deamination by measuring 5-HIAA metabolite levels at 30 mg/kg, po administered as single acute dose via gavage and measured after 1 hr by HPLC analysis (reference value: 0.28 +/- 0.011 ug/g); assay type: functional
[21] = tested on: Mus musculus; experiment: Antidepressant-like activity in CD1 mouse assessed as reduction in immobility time at 30 mg/kg, po administered via gavage as single dose measured after 1 hr by Porsolt-forced swim test; assay type: functional, organism-based
[22] = Effect on locomotor activity in CD1 mouse assessed as total distance traveled at 30 mg/kg, po administered via gavage for 7 days by open field test; assay type: ADME, organism-based; conditions: in vivo, 168 h, time 7 day; summary of the method: as §3

## O=C(NCCN1CCOCC1)c1ccc(Cl)cc1 [MOCLOBEMIDE]
[1]
  Activity: 0.32 µg/g
[2]
  Activity: 0.83 µg/g
[3]
  Activity: 0.91 µg/g
[4]
  Activity: 0.23 µg/g
[5]
  Emax: 20 mg/kg
[6]
  Activity: 0.33 nmol/min/mg
[7]
  Activity: Active
[8]
  Activity: 7.1 µg/g
[9]
  Activity: Non-Toxic
[10]
  Activity: Active
[11]
  Activity: Active

## COc1ccc(C2=NN(C(=O)Cn3c(=O)oc4ccc(C)cc43)C(c3cccc(OC)c3OC)C2)cc1 (configuration not stated)
[12]
  Activity: 7.13 µg/g
[13]
  Ki: 655 µM
[14]
  Activity: 0.23 nmol/min/mg
[15]
  Activity: 0.3 µg/g
[16]
  Ratio Ki: 1.37 10^-5No_unit
[17]
  Activity: 1.15 µg/g
[18]
  Activity: 0.21 nmol/min/mg
[19]
  Activity: inactive
[20]
  Activity: 0.35 µg/g
[21]
  Activity: Active
[22]
  Activity: Non-Toxic
